Assay outcomes (PubChem)
Sampled rows, rich in hits. Any-hit rate of the full collection: about 1.5%.
EBNA-1 inh – blocks EBNA-1 binding to DNA; inhibition, % at 14.8 µM; hit rate 0.34% among 300,000; EBNA-1 DNA binding, fluorescence polarization; in the data active = inhibition above about 28%
Bfl-1 A1 inh – inhibitors of the anti-apoptotic protein A1, read as caspase activation; AID 2462; caspase activation, % (no concentration beside the values); MEF A1-2A-BIM cells, Caspase-Glo 3/7 luminescence, 3 h; percent of clofoctol response, vehicle zero; hit rate 0.066% among 330,000;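 active = over half of replicate activation scores above 10%, or exactly half above 10 with the replicate mean above 10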
HNF4A DNA FP – change in binding of human HNF4 alpha to DNA; HNF4a-FITC DNA binding, fluorescence polarization, 1 h; hit rate 0.3% among 360,000; activity change, % at 10 µM; P41235; in the data active = activity change above about 30%, passing the limit was not always enough
CSN deneddyl inh – inhibitors of human CSN-mediated cullin deneddylation | Q92905 | Purified CSN, SCF-Nedd8-OG deneddylation, fluorescence polarization | inhibition, % at 12.5 µM | hit rate 0.38% among 360,000 | AID 651999;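 active = pattern-corrected inhibition above about 35%, with an unprinted fluorescence ratio check between 0.5 and 1.5, limit read from the data, passing the limit was not always enough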
Target sequence (Q92905 whole entry, looked up, one chain of several): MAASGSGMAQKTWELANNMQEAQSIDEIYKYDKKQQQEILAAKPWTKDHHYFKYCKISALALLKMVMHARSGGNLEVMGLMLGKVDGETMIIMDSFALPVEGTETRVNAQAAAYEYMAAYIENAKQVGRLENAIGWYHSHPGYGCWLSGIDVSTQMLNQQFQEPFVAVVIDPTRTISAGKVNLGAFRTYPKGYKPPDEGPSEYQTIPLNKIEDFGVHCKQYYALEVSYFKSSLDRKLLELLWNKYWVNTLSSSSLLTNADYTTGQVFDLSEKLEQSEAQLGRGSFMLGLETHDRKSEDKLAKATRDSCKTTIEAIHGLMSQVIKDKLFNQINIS
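test system = HEK293T-derived human Csn5 enzyme | amount = 0.24 nM Csn5 enzyme, final concentration | medium = Tris/NaCl/DTT buffer, pH 7.5 | schedule = 90 min reaction at room temperature | signal = FP | evaluation = inhibition of Csn5 cleavage, % | compound dosing = single dose of 12.5 µM compound with 0.25% DMSO | probe or stimulus = 10 nM SCFSkp2-Nedd8OG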
LANA-H2A inh – blocks KSHV LANA binding to histone H2A/H2B; Q9QR71; cell-free LANA-H2A/H2B peptide, fluorescence polarization; inhibition, % (test concentration not listed); hit rate 0.6% among 320,000; in the data active = inhibition mostly above about 10%, no sharp cut-off; inactive = mostly below about 6.7%
ZTA counter – ZTA (EBV) inhibition in EBNA-1 counter-screen | P03206 | ZTA-DNA binding, fluorescence polarization | inhibition, % at 11 µM | hit rate 0.15% among 320,000 | AID 2234; in the data active = inhibition above about 33%
ZTA inh confirm – EBV ZTA DNA binding inhibition, confirmation; hit rate 30% among 320; Zta-ZRE DNA binding, fluorescence polarization; shares compounds with ZTA counter; inhibition, % at 11.1 µM;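 active = mean inhibition across triplicate runs above the hit threshold derived for the original primary screen, cut at about 33% in these data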
EBNA1 counter – counter-screen for ZTA inhibitors: EBNA-1 DNA binding inhibition; 320 tested, under 10 active; inhibition, % at 14.8 µM; AID 2362; fluorescence polarization; shares compounds with ZTA counter; call rule not given here
Numbers stand for hits; - = inactive; . = no result shown; ! = not active in a repeat.

SMILES | EBNA-1 inh | Bfl-1 A1 inh | HNF4A DNA FP | CSN deneddyl inh | LANA-H2A inh | ZTA counter | ZTA inh confirm | EBNA1 counter
Cc1cccc(NC(=O)Cc2nc(-c3c[nH]c(C(=O)N4CCCC4)c3)cs2)c1 | . | . | - | - | . | . | . | .
Cn1c(N)c(C(=O)COC(=O)Cc2cccc(C(F)(F)F)c2)c(=O)n(C)c1=O | . | - | - | - | - | . | . | .
COCCN(C(=O)CSc1nc2ccccc2o1)c1c(N)n(Cc2ccccc2)c(=O)[nH]c1=O | . | - | - | - | - | - | . | .
CCCCCN(C(=O)NC(=O)Nc1ccc(C)cc1)S(=O)(=O)c1ccccc1 | - | - | - | - | - | - | . | .
O=c1[nH]c(/C=C\c2cccc(Cl)c2)nc(O)c1[N+](=O)[O-] | - | - | - | - | - | 40 | 38 | -
COC/C=C/C1=CC2=CC(=O)C(C)(OC(=O)c3cnc4ccccc4n3)C(=O)C2=CO1 (stereo not drawn) | - | - | . | . | - | 40 | - | -
Oc1ccc(N=Cc2ccc(-c3cccs3)s2)cc1 | - | - | - | - | - | 46 | 47 | -
Cc1ccc(/C=N\NC(=O)COc2ccc(C)cc2[N+](=O)[O-])cc1 | - | - | - | - | - | - | . | .
CC1([N+](=O)[O-])COC2(CCCCC2)OC1 | . | . | - | - | . | . | . | .
CN(c1ccccc1C(=O)Nc1ccc(CC#N)cc1)S(=O)(=O)c1ccccc1 | - | - | - | - | - | - | . | .
O=C(CC(C(=O)O)c1ccc(Cl)cc1Cl)c1ccc(Cl)cc1 (stereo not drawn) | - | - | - | - | - | 33 | - | -
CCOc1ccc2c(=O)c(Oc3ccccc3)c(C)oc2c1 | - | - | - | - | - | 139 | - | -
Cc1nn(CC(=O)Nc2ccc(C(=O)N3CCCC3)cc2)c(=O)c2ccccc12 | - | - | - | - | - | - | . | .
CSc1ccccc1OCc1cc(C(=O)NC2CCc3ccccc32)no1 (stereo not drawn) | - | - | - | - | - | - | . | .
CC(C)OC(=O)c1cc(NC(=S)Nc2ccc([N+](=O)[O-])cc2)cc(C(=O)OC(C)C)c1 | - | - | - | - | - | 52 | - | -
Cc1ccccc1NC(=O)N(O)C1(C#N)CCCCC1 | . | . | - | - | . | . | . | .
COc1ccc(C(=O)Nc2nc3cc(OC)c(OC)cc3c(=O)[nH]2)cc1 | - | - | - | - | - | - | . | .
CN(C)c1ccc(N/C=C/C(=O)c2ccccc2)cc1 | - | - | 38 | - | - | 64 | - | -
CC(C)CCNC(=S)Nc1ccc([N+](=O)[O-])cc1 | - | - | - | - | - | - | . | .
CC(=O)Nc1ccc2[nH]c3ccccc3c2c1 | - | - | - | - | - | - | . | .
Cc1cc(Nc2cccc(F)c2)n2nc(C)nc2n1 | - | - | - | - | - | 107 | - | -
O=C(O)CCC1C(=O)NC(=O)CC1c1ccccc1 (stereo not drawn) | . | . | - | - | . | . | . | .
Cc1cccc(NC(=O)CCNS(=O)(=O)c2ccc3[nH]c(=O)oc3c2)c1 | - | - | - | - | - | 198 | - | -
Nc1nc(SCC(=O)NCC2CCCO2)[nH]c(=O)c1NC(=O)c1ccc(F)c(F)c1 (stereo not drawn) | - | - | - | - | - | - | . | .
C=CCCC(=O)N1C[C@H]2CON(C)[C@H]2C[C@H]1c1cccc(Oc2ccccc2)c1 | . | . | - | - | . | . | . | .
CCN1CCN(Cc2ccc(NC(=O)c3ccc(C)c(NC(=O)C(=O)c4c[nH]c5ccccc45)c3)cc2C(F)(F)F)CC1 | - | - | - | - | - | 40! | - | -
COc1cc2c(cc1NC(=O)CSc1nccn1C)oc1ccccc12 | - | - | - | - | - | - | . | .
O=C(c1ccncc1)N1CCN(S(=O)(=O)c2cccc(C(F)(F)F)c2)CC1 | . | - | - | - | - | - | . | .
Cc1ccc(NC(=O)CCc2nnc(SCC(=O)Nc3ccccc3C)n2C)cc1Cl | - | - | - | - | - | 69 | - | -
COc1ccccc1N(C)S(=O)(=O)c1ccc(C(=O)NCC(c2ccco2)N2CCCCC2)cc1 (stereo not drawn) | . | . | - | - | . | . | . | .
